Assay outcomes: PubChem, several laboratories
CAL PDZ FP-1: CAL PDZ peptide-binding inhibitors, primary screen, biochemical, fluorescence polarization, Cer-tagged CAL PDZ, HTS; AID 504414, 2011; inhibition, % at 20 µM; 0.02% of 330,000 active; Golgi-associated PDZ and coiled-coil motif-containing protein (Homo sapiens), Q9HD26; purified CAL PDZ, TMR-peptide fluorescence polarization, 1 h;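 active = highest replicate inhibition of at least 40%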
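material = purified tagged CAL PDZ domain construct (CerCALP) | compound dosing = 20 µM, one dose | times = 1 h at RT | measured by = fluorescence polarization from S- and P-plane intensities, G-factor corrected | read-out = inhibition from polarization loss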
TbMetRS inhib: T. brucei MetRS inhibitors, primary screen, biochemical, luminescence | 0.4% of 360,000 active | methionyl-tRNA synthetase (Trypanosoma brucei brucei) | inhibition, % at 11.9 µM | purified T. brucei MetRS, ATP depletion, Kinase-Glo luminescence;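 active = inhibition above a per-plate cutoff of the control wells' mean inhibition plus 3 SD, cut at about 5.5% in these data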
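assay system = parasite MetRS enzyme | timing = 15 min preincubation, 2 h reaction, all 25 °C | evaluation = percent inhibition relative to median high and low control wells | medium = HEPES buffer containing pyrophosphatase, BSA, spermine, DTT | compound = single dose, 11.9 µM final nominal, 0.9% final DMSO | detection = Kinase-Glo luminescence, ATP depletion format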
CAL PDZ FP-2: untagged CAL PDZ binding inhibitors, primary screen, biochemical, fluorescence polarization, HTS. purified CAL PDZ, TMR-peptide fluorescence polarization, 1 h. inhibition, % at 24.9 µM. 0.92% of 300,000 active;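 active = mean inhibition of at least 30% with at least half of replicates also reaching 30%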
CDK5 inh: inhibitors of human CDK5/p35 kinase, primary screen, biochemical, single concentration. AID 488839, 2010. 0.01% of 330,000 active. Recombinant CDK5/p35, ADP-Glo luminescence, 60 min. Cyclin-dependent kinase 5 (Homo sapiens) + Cyclin-dependent kinase 5 activator 1 (Homo …. inhibition, % at 10 µM;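 active = highest replicate inhibition of at least 50% and at least 75% of replicates reaching 50%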
PvdQ inh: P. aeruginosa PvdQ acylase inhibitors, primary screen, biochemical, fluorescence, plate reader and imaging, single point; PvdQ acylase [Pseudomonas aeruginosa LESB58]; purified PvdQ acylase; inhibition, % at 10 µM; 0.063% of 340,000 active; in the data active = inhibition above about 30%, passing the limit was not always enough
Dyrk1A ADPGlo: rat Dyrk1A kinase inhibitors, primary screen, biochemical, single point, plate reader | Dual specificity tyrosine-phosphorylation-regulated kinase 1A (Rattus norvegicus), Q63470 | ADP-Glo luminescence, NFATc1 peptide | inhibition, % at 12.5 µM | 0.43% of 310,000 active | AID 504441, 2011; in the data active = inhibition above about 50%
TbMetRS confirm: T. brucei MetRS inhibitors, confirmation, biochemical, luminescence | shares compounds with TbMetRS inhib | 93% of 1,400 active | T. brucei MetRS enzyme, luminescence (ATP depletion) | inhibition, % at 11.9 µM; in the data active = inhibition above about 7%
Jurkat cytotox: Jurkat T cell cytotoxicity, cytotoxicity control for T. brucei MetRS inhibitor project, luminescence, high throughput; shares compounds with TbMetRS inhib; Jurkat cells viability, ATP luminescence; inhibition, % at 8.3 µM; 12% of 1,400 active; in the data active = inhibition above about 15%
Tb MetRS inh FP: T. brucei MetRS inhibitors, orthogonal assay for T. brucei MetRS inhibitor project, biochemical, fluorescence polarization; purified T. brucei MetRS; shares compounds with TbMetRS inhib; inhibition, % at 11.9 µM; AID 651607, 2012; 44% of 1,400 active; in the data active = inhibition above about 17%
Each line names hits and unclear results; the compound was inactive in the other large screens (follow-up assays come after a bar, where shown). The list is not random: actives were taken first. Their share in the collection is about 1.4%.

Cc1nnsc1C(=O)NC1CCCc2c1cnn2-c1ccccc1F (stereo unspecified)	none
Cc1cccc(CC(=O)NCCS(=O)(=O)N2CCN(c3ccccc3)CC2)c1	none (no result: CAL PDZ FP-1, CAL PDZ FP-2, CDK5 inh, PvdQ inh, Dyrk1A ADPGlo)
CCOc1ccc(CSCCNC(=S)Nc2ccccc2)cc1	TbMetRS inhib 14 | TbMetRS confirm 25 | Jurkat cytotox 16 | Tb MetRS inh FP inactive
O=C1CC(SCc2nc3ccccc3[nH]2)C(=O)N1c1cccc(F)c1 (stereo unspecified)	TbMetRS inhib 26 | TbMetRS confirm 23 | Jurkat cytotox 17 | Tb MetRS inh FP inactive
O=C(NNS(=O)(=O)c1ccccc1)C1CC(c2cccnc2)=NO1 (stereo unspecified)	none
COc1ccc(OCc2cc(C(=O)NCc3nc(C)cs3)no2)c(Cl)c1	TbMetRS inhib 6.2 | TbMetRS confirm 29 | Jurkat cytotox inactive | Tb MetRS inh FP 21
Cc1ccc2nc(CCc3nc4ccc(C)cc4[nH]3)[nH]c2c1	TbMetRS inhib 6.4 | TbMetRS confirm 11 | Jurkat cytotox inactive | Tb MetRS inh FP inactive
O=[N+]([O-])c1ccc(N2CCN(c3ccc(F)cc3)CC2)cc1	none (no result: CAL PDZ FP-1)
COCCNC(=S)N(CCCO)Cc1cc2cc3c(cc2[nH]c1=O)OCCO3	none
CC12CN3CC(C)(CN(C1)C3c1c[nH]c3ccccc13)C2=O (stereo unspecified)	none
O=C(C(=O)N1CCCc2ccccc21)c1c[nH]c2ccccc12	TbMetRS inhib 8.2 (no result: Dyrk1A ADPGlo) | TbMetRS confirm 13 | Jurkat cytotox inactive | Tb MetRS inh FP inactive
COc1ccc(CCn2c(C)cc3c(c2=O)C(c2ccc4c(c2)OCO4)C(C#N)=C(N)O3)cc1OC (stereo unspecified)	TbMetRS inhib 16 | TbMetRS confirm inactive | Jurkat cytotox inactive | Tb MetRS inh FP inactive
C[C@H](NS(=O)(=O)c1ccc(Cl)cc1)C(=O)OCC(=O)NC(=O)Nc1ccc2c(c1)OCCO2	none
CC(C)(C)C1c2[nH]c3ccccc3c2CCN1Cc1cccc(OCCO)c1 (stereo unspecified)	TbMetRS inhib 9.1 | TbMetRS confirm 7.1 | Jurkat cytotox inactive | Tb MetRS inh FP inactive
CC(C)n1cnc2c(=S)nc[nH]c21	none
NC(=O)CNC(=O)c1cccc(Cl)c1	none
O=C(NCCc1ccncc1)Nc1ccc(Cl)cc1	TbMetRS inhib 6.2 | TbMetRS confirm 14 | Jurkat cytotox inactive | Tb MetRS inh FP inactive
Nc1cc(C(=O)OCC(=O)NCCNC(=O)COC(=O)c2ccc(Cl)c(N)c2)ccc1Cl	TbMetRS inhib 11 | TbMetRS confirm 30 | Jurkat cytotox inactive | Tb MetRS inh FP inactive
CN(C)C1CCCCC=CC(=O)NC1 (stereo unspecified)	none (no result: CAL PDZ FP-1, CAL PDZ FP-2, CDK5 inh, PvdQ inh, Dyrk1A ADPGlo)
O=C(C(=O)N1CCN(c2ccccc2Cl)CC1)c1c[nH]c2ccccc12	TbMetRS inhib 13 | TbMetRS confirm 24 | Jurkat cytotox 18 | Tb MetRS inh FP inactive
